Experimental data reported in ChEMBL document CHEMBL1151448, “Comparative antianaerobic activities of doripenem determined by MIC and time-kill analysis” (2008).
Converted amounts (≈) assume the structure as drawn. The source made the active and inactive calls. The rule behind the calls is not given here.

Experiments:
[1] = tested on: Prevotella melaninogenica; assay: Antimicrobial activity against beta lactamase-positive Prevotella melaninogenica isolated from intra-abdominal infection and pelvic inflammatory disease patients after 48 hrs by agar dilution method; assay type: functional
How it was run: (§1)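 CLSI agar dilution on brucella blood agar supplemented with laked sheep blood, hemin and vitamin K. Inocula of about 1 × 10^5 CFU/spot were applied by Steers replicator, and plates were incubated 48 h at 35°C in an anaerobic glove box. MIC was the concentration giving marked growth reduction versus the anaerobic control plate. QC strains were included each run, and β-lactamase was detected by Cefinase disk.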

Fusobacterium nucleatum [2] = assay: Antimicrobial activity against beta lactamase-positive Fusobacterium nucleatum isolated from intra-abdominal infection and pelvic inflammatory disease patients after 48 hrs by time kill analysis; assay type: functional
How it was run: (§2)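 The MIC was read by inspecting macrodilution time-kill tubes. Vials held prereduced brucella broth with 5% laked horse blood cells, hemin 5 μg/ml and vitamin K1 1 μg/ml. Final inoculum was 10^6–10^7 CFU/ml, prepared inside the anaerobe chamber. Vials were incubated 48 h at 35°C in a shaking water bath.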

[3] = tested on: Bacteroides thetaiotaomicron; assay: Bactericidal activity against beta lactamase-positive Bacteroides thetaiotaomicron isolated from intra-abdominal infection and pelvic inflammatory disease patients assessed as bacterial killing at MIC after 24 hrs by time kill analysis; assay type: functional
How it was run: (§3)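 Macrodilution time-kill in prereduced brucella broth with 5% laked horse blood, hemin 5 μg/ml and vitamin K1 1 μg/ml, at final inoculum 10^6–10^7 CFU/ml. […] Viable counts were taken at 6, 12, 24 and 48 h on plates incubated 48 h anaerobically. 99.9% kill was taken as bactericidal.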

[4] = tested on: Peptoniphilus asaccharolyticus; assay: Antimicrobial activity against Peptoniphilus asaccharolyticus isolated from intra-abdominal infection and pelvic inflammatory disease patients after 48 hrs by agar dilution method; assay type: functional; how it was run: as §1
Prevotella intermedia [5] = assay: Bactericidal activity against beta lactamase-positive Prevotella intermedia isolated from intra-abdominal infection and pelvic inflammatory disease patients assessed as bacterial killing at MIC after 24 hrs by time kill analysis; assay type: functional
How it was run: (§4)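 Anaerobic macrodilution time-kill. Inoculum from brucella blood plates, prepared and diluted in prereduced brucella broth inside the anaerobe chamber. Final 10^6 to 10^7 CFU/ml in prereduced brucella broth with 5% laked horse blood cells, 5 μg/ml hemin and 1 μg/ml vitamin K1. […] Shaken at 35°C for 48 h. Viable counts taken at 6, 12, 24 and 48 h. 99.9% kill taken as bactericidal.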

[Clostridium] innocuum = Antimicrobial activity against Clostridium innocuum isolated from intra-abdominal infection and pelvic inflammatory disease patients after 48 hrs by agar dilution method; assay type: functional; how it was run: as §1
Parvimonas micra = assay: Antimicrobial activity against Micromonas micros isolated from intra-abdominal infection and pelvic inflammatory disease patients after 48 hrs by agar dilution method; assay type: functional; how it was run: as §1
Clostridioides difficile [6] = assay: Bactericidal activity against Clostridium difficile isolated from intra-abdominal infection and pelvic inflammatory disease patients assessed as bacterial killing at 2 times MIC after 48 hrs by time kill analysis; assay type: functional; how it was run: as §3
[7] = tested on: Paraclostridium bifermentans; assay: Antimicrobial activity against Clostridium bifermentans isolated from intra-abdominal infection and pelvic inflammatory disease patients after 48 hrs by agar dilution method; assay type: functional; how it was run: as §1
Prevotella corporis = assay: Antimicrobial activity against beta lactamase-positive Prevotella corporis isolated from intra-abdominal infection and pelvic inflammatory disease patients after 48 hrs by agar dilution method; assay type: functional; how it was run: as §1
Phocaeicola vulgatus = assay: Antimicrobial activity against beta lactamase-positive Bacteroides vulgatus isolated from intra-abdominal infection and pelvic inflammatory disease patients after 48 hrs by agar dilution method; assay type: functional; how it was run: as §1
Clostridioides difficile [8] = assay: Bactericidal activity against Clostridium difficile isolated from intra-abdominal infection and pelvic inflammatory disease patients assessed as bacterial killing at MIC after 24 hrs by time kill analysis; assay type: functional; how it was run: as §3
Fusobacterium nucleatum [9] = assay: Bactericidal activity against beta lactamase-positive Fusobacterium nucleatum isolated from intra-abdominal infection and pelvic inflammatory disease patients assessed as bacterial killing at MIC after 24 hrs by time kill analysis; assay type: functional; how it was run: as §4
Clostridioides difficile [10] = assay: Bactericidal activity against Clostridium difficile isolated from intra-abdominal infection and pelvic inflammatory disease patients assessed as 99.9% bacterial killing at 2 times MIC after 48 hrs by time kill analysis; assay type: functional, organism-based; how it was run: as §3
Thomasclavelia ramosa = assay: Antimicrobial activity against Clostridium ramosum isolated from intra-abdominal infection and pelvic inflammatory disease patients after 48 hrs by agar dilution method; assay type: functional; how it was run: as §1
Prevotella intermedia [11] = assay: Antimicrobial activity against beta lactamase-positive Prevotella intermedia isolated from intra-abdominal infection and pelvic inflammatory disease patients after 48 hrs by time kill analysis; assay type: functional; how it was run: as §2
[12] = tested on: Enterocloster clostridioformis; assay: Antimicrobial activity against Clostridium clostridioforme isolated from intra-abdominal infection and pelvic inflammatory disease patients after 48 hrs by agar dilution method; assay type: functional; how it was run: as §1
[13] = tested on: Bacteroides thetaiotaomicron; assay: Antimicrobial activity against beta lactamase-positive Bacteroides thetaiotaomicron isolated from intra-abdominal infection and pelvic inflammatory disease patients after 48 hrs by agar dilution method; assay type: functional; how it was run: as §1
Porphyromonas gingivalis = assay: Antimicrobial activity against Porphyromonas gingivalis isolated from intra-abdominal infection and pelvic inflammatory disease patients after 48 hrs by agar dilution method; assay type: functional; how it was run: as §1
Finegoldia magna [14] = assay: Antimicrobial activity against beta lactamase-positive Finegoldia magna isolated from intra-abdominal infection and pelvic inflammatory disease patients after 48 hrs by time kill analysis; assay type: functional; how it was run: as §2
[15] = tested on: Bacteroides thetaiotaomicron; assay: Bactericidal activity against beta lactamase-positive Bacteroides thetaiotaomicron isolated from intra-abdominal infection and pelvic inflammatory disease patients assessed as bacterial killing at 2 times MIC after 48 hrs by time kill analysis; assay type: functional; how it was run: as §3
Prevotella nigrescens = assay: Antimicrobial activity against beta lactamase-positive Prevotella nigrescens isolated from intra-abdominal infection and pelvic inflammatory disease patients after 48 hrs by agar dilution method; assay type: functional; how it was run: as §1
Anaerococcus tetradius = assay: Antimicrobial activity against Anaerococcus tetradius isolated from intra-abdominal infection and pelvic inflammatory disease patients after 48 hrs by agar dilution method; assay type: functional; how it was run: as §1
Prevotella disiens = assay: Antimicrobial activity against beta lactamase-positive Prevotella disiens isolated from intra-abdominal infection and pelvic inflammatory disease patients after 48 hrs by agar dilution method; assay type: functional; how it was run: as §1
Anaerococcus prevotii = assay: Antimicrobial activity against Anaerococcus prevotii isolated from intra-abdominal infection and pelvic inflammatory disease patients after 48 hrs by agar dilution method; assay type: functional; how it was run: as §1
Fusobacterium varium = assay: Antimicrobial activity against Fusobacterium varium isolated from intra-abdominal infection and pelvic inflammatory disease patients after 48 hrs by agar dilution method; assay type: functional; how it was run: as §1
Bacteroides fragilis [16] = assay: Bactericidal activity against beta lactamase-positive Bacteroides fragilis isolated from intra-abdominal infection and pelvic inflammatory disease patients assessed as bacterial killing at 2 times MIC after 48 hrs by time kill analysis; assay type: functional; how it was run: as §3
Bacteroides fragilis [17] = assay: Antimicrobial activity against beta lactamase-positive Bacteroides fragilis isolated from intra-abdominal infection and pelvic inflammatory disease patients after 48 hrs by agar dilution method; assay type: functional; how it was run: as §1
[18] = tested on: Paeniclostridium sordellii; assay: Antimicrobial activity against Clostridium sordellii isolated from intra-abdominal infection and pelvic inflammatory disease patients after 48 hrs by agar dilution method; assay type: functional; settings: Paraclostridium sordellii; how it was run: as §1
Fusobacterium nucleatum [19] = assay: Antimicrobial activity against beta lactamase-positive Fusobacterium nucleatum isolated from intra-abdominal infection and pelvic inflammatory disease patients after 48 hrs by agar dilution method; assay type: functional; how it was run: as §1
Finegoldia magna [20] = assay: Bactericidal activity against beta lactamase-positive Finegoldia magna isolated from intra-abdominal infection and pelvic inflammatory disease patients assessed as bacterial killing at 2 times MIC after 48 hrs by time kill analysis; assay type: functional; how it was run: as §4

**Q.** How did the MIC50 [1] turn out when `C[C@@H](O)[C@H]1C(=O)N2C(C(=O)O)=C(SCCNC=N)C[C@H]12` [IMIPENEM ANHYDROUS] was run?
**A.** Its MIC50 is 0.03 µg/mL (≈ 0.1 µM).

**Q.** What about the MIC90 [1] of the same molecule?
**A.** Its MIC90 is 0.03 µg/mL (≈ 0.1 µM).

**Q.** And the MIC (Fusobacterium nucleatum [2])?
**A.** The MIC was 0.016 µg/mL (≈ 0.0534 µM).

**Q.** What about the Activity [3] of the same molecule?
**A.** Its Activity is 90%.

**Q.** What about the MIC [4] of the same molecule?
**A.** Its MIC is no more than 0.016 µg/mL.

**Q.** And the MIC50 [4]?
**A.** The MIC50 was no more than 0.016 µg/mL.

**Q.** And the MIC90 [4]?
**A.** Its MIC90 is 0.03 µg/mL (≈ 0.1 µM).

**Q.** And the Activity (Prevotella intermedia [5])?
**A.** The Activity was 90%.

**Q.** And the MIC ([Clostridium] innocuum)?
**A.** The MIC was 1 µg/mL (≈ 3.34 µM).

**Q.** What about the MIC50 ([Clostridium] innocuum) of the same molecule?
**A.** Its MIC50 is 1 µg/mL (≈ 3.34 µM).

**Q.** And the MIC (Parvimonas micra)?
**A.** Its MIC is 0.03 µg/mL (≈ 0.1 µM).

**Q.** And the MIC50 (Parvimonas micra)?
**A.** Its MIC50 is 0.03 µg/mL (≈ 0.1 µM).

**Q.** What about the MIC90 (Parvimonas micra) of the same molecule?
**A.** Its MIC90 is 0.06 µg/mL (≈ 0.2 µM).

**Q.** What about the Activity (Clostridioides difficile [6]) of the same molecule?
**A.** The Activity was 99%.

**Q.** And the MIC [7]?
**A.** Its MIC is 0.25 µg/mL (≈ 0.835 µM).

**Q.** And the MIC50 (Prevotella corporis)?
**A.** Its MIC50 is 0.03 µg/mL (≈ 0.1 µM).

**Q.** What about the MIC90 (Prevotella corporis) of the same molecule?
**A.** Its MIC90 is 0.06 µg/mL (≈ 0.2 µM).

**Q.** And the MIC50 (Phocaeicola vulgatus)?
**A.** Its MIC50 is 0.5 µg/mL (≈ 1.67 µM).

**Q.** What about the MIC90 (Phocaeicola vulgatus) of the same molecule?
**A.** Its MIC90 is 1 µg/mL (≈ 3.34 µM).

**Q.** What about the Activity (Clostridioides difficile [8]) of the same molecule?
**A.** The Activity was 90%.

**Q.** What about the Activity (Fusobacterium nucleatum [9]) of the same molecule?
**A.** The Activity was 90%.

**Q.** What about the Activity (Clostridioides difficile [10]) of the same molecule?
**A.** The Activity was “inactive”.

**Q.** What about the MIC (Thomasclavelia ramosa) of the same molecule?
**A.** Its MIC is 0.25 µg/mL (≈ 0.835 µM).

**Q.** What about the MIC50 (Thomasclavelia ramosa) of the same molecule?
**A.** Its MIC50 is 0.25 µg/mL (≈ 0.835 µM).

**Q.** What about the MIC (Prevotella intermedia [11]) of the same molecule?
**A.** The MIC was 0.03 µg/mL (≈ 0.1 µM).

**Q.** What about the MIC [12] of the same molecule?
**A.** The MIC was 2 µg/mL (≈ 6.68 µM).

**Q.** And the MIC [13]?
**A.** The MIC was 0.25 µg/mL (≈ 0.835 µM).

**Q.** What about the MIC50 [13] of the same molecule?
**A.** The MIC50 was 0.25 µg/mL (≈ 0.835 µM).

**Q.** What about the MIC90 [13] of the same molecule?
**A.** Its MIC90 is 0.5 µg/mL (≈ 1.67 µM).

**Q.** And the MIC (Porphyromonas gingivalis)?
**A.** Its MIC is no more than 0.016 µg/mL.

**Q.** And the MIC (Finegoldia magna [14])?
**A.** Its MIC is 0.06 µg/mL (≈ 0.2 µM).

**Q.** What about the Activity [15] of the same molecule?
**A.** Its Activity is 99%.

**Q.** What about the MIC50 (Prevotella nigrescens) of the same molecule?
**A.** Its MIC50 is 0.03 µg/mL (≈ 0.1 µM).

**Q.** What about the MIC90 (Prevotella nigrescens) of the same molecule?
**A.** Its MIC90 is 0.03 µg/mL (≈ 0.1 µM).

**Q.** And the MIC50 (Anaerococcus tetradius)?
**A.** The MIC50 was 0.03 µg/mL (≈ 0.1 µM).

**Q.** And the MIC (Prevotella disiens)?
**A.** Its MIC is 0.03 µg/mL (≈ 0.1 µM).

**Q.** What about the MIC50 (Prevotella disiens) of the same molecule?
**A.** The MIC50 was 0.03 µg/mL (≈ 0.1 µM).

**Q.** And the MIC90 (Prevotella disiens)?
**A.** Its MIC90 is 0.125 µg/mL (≈ 0.418 µM).

**Q.** And the MIC (Anaerococcus prevotii)?
**A.** Its MIC is no more than 0.016 µg/mL.

**Q.** And the MIC50 (Fusobacterium varium)?
**A.** Its MIC50 is 1 µg/mL (≈ 3.34 µM).

**Q.** And the MIC90 (Fusobacterium varium)?
**A.** The MIC90 was 1 µg/mL (≈ 3.34 µM).

**Q.** What about the Activity (Bacteroides fragilis [16]) of the same molecule?
**A.** Its Activity is 99%.

**Q.** And the MIC50 (Bacteroides fragilis [17])?
**A.** The MIC50 was 0.125 µg/mL (≈ 0.418 µM).

**Q.** And the MIC90 (Bacteroides fragilis [17])?
**A.** Its MIC90 is 0.25 µg/mL (≈ 0.835 µM).

**Q.** And the MIC [18]?
**A.** The MIC was 0.125 µg/mL (≈ 0.418 µM).

**Q.** What about the MIC50 (Fusobacterium nucleatum [19]) of the same molecule?
**A.** The MIC50 was 0.03 µg/mL (≈ 0.1 µM).

**Q.** What about the MIC90 (Fusobacterium nucleatum [19]) of the same molecule?
**A.** The MIC90 was 0.03 µg/mL (≈ 0.1 µM).

**Q.** And the Activity (Finegoldia magna [20])?
**A.** The Activity was 99%.
